Laboratory results: ChEMBL document CHEMBL2150929, “Lipidated peptidomimetics with improved antimicrobial activity” (ACS Med Chem Lett, 2012)
≈ marks a conversion by molar mass, not a printed value. Calls of active or inactive are those of the source. The rule behind the calls is not given here.

Experiments:
Pseudomonas aeruginosa = test: Antimicrobial activity against Pseudomonas aeruginosa ATCC 27853 after 24 hrs by broth micro-dilution method; type: functional; conditions: ATCC 27853, 24 h
[1] = Toxicity in RBC assessed as hemolysis; type: cell-based, Erythrocyte; conditions: for HC10: erythrocyte; for HC50: red blood cells (RBC)
Summary of the method: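 Hemolysis of red blood cells measured over a concentration range. H10 and H50 are the concentrations giving 10% and 50% hemolysis.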

Klebsiella pneumoniae = test: Antimicrobial activity against Klebsiella pneumoniae ATCC 13383 after 24 hrs by broth micro-dilution method; type: functional; conditions: ATCC 13383, 24 h
[2] = test system: Staphylococcus epidermidis; test: Antimicrobial activity against methicillin-resistant Staphylococcus epidermidis RP62A after 24 hrs by broth micro-dilution method; type: functional
Summary of the method: (§1)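 MIC read as the lowest concentration giving complete inhibition of bacterial growth after 24 h of incubation. Pexiganan and a linear α-AApeptide were run alongside as positive controls.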

Enterococcus faecalis = test: Antimicrobial activity against Vancomycin-resistant Enterococcus faecalis ATCC 700802 after 24 hrs by broth micro-dilution method; type: functional; conditions: ATCC 700802, 24 h; summary of the method: as §1
Candida albicans = test: Antimicrobial activity against Candida albicans ATCC 10231 after 48 hrs by broth micro-dilution method; type: functional; conditions: ATCC 10231, 48 h
Escherichia coli [3] = test: Antimicrobial activity against Escherichia coli JM109 after 24 hrs by broth micro-dilution method; type: functional; conditions: JM109, 24 h
Bacillus subtilis = test: Antimicrobial activity against Bacillus subtilis BR151 after 24 hrs by broth micro-dilution method; type: functional; conditions: BR151, 24 h
Staphylococcus aureus = test: Antimicrobial activity against methicillin-resistant Staphylococcus aureus ATCC 33592 after 24 hrs by broth micro-dilution method; type: functional; conditions: ATCC 33592, 24 h; summary of the method: as §1
Escherichia coli [4] = test: Induction of membrane disruption in Escherichia coli JM109 at 10 ug/ml after 2 hrs by Propidium iodide-staining based fluorescence microscopy; type: functional, organism-based
Summary of the method: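 E. coli exposed to 10 μg/mL for 2 h, then stained with DAPI, which labels all cells, and propidium iodide, which enters cells with damaged membranes. Red PI fluorescence imaged by fluorescence microscopy against untreated controls.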

Row | Compound | MIC (Pseudomonas aeruginosa) [µg/mL] | HC10 [1] [µg/mL] | HC50 [1] [µg/mL] | MIC (Klebsiella pneumoniae) [µg/mL] | MIC [2] [µg/mL] | MIC (Enterococcus faecalis) [µg/mL] | MIC (Candida albicans) [µg/mL] | MIC (Escherichia coli [3]) [µg/mL] | MIC (Bacillus subtilis) [µg/mL] | MIC (Staphylococcus aureus) [µg/mL] | Activity (Escherichia coli [4])
1 | CCCCCCCCCCCCCCCC(=O)NCCN(C(=O)CCc1ccccc1)[C@@H](CCCCN)C(=O)NCCN(C(=O)CCc1ccccc1)[C@@H](CCCCN)C(=O)NCCN(C(=O)CCc1ccccc1)[C@@H](CCCCN)C(N)=O | > 50 | 15 | 150 | > 50 | 20 (≈ 17.2 µM) | 10 (≈ 8.58 µM) | > 50 | > 50 | 2 (≈ 1.72 µM) | 8 (≈ 6.86 µM) | 
2 | CCCCCCCCCCCCCCCC(=O)NCCN(C(C)=O)[C@@H](C)C(=O)NCCN(C(C)=O)[C@@H](C)C(=O)NCCN(C(=O)CCCN)[C@@H](CCCCN)C(=O)NCCN(C(=O)CCCN)[C@@H](CCCCN)C(=O)NCCN(C(=O)CCCN)[C@@H](CCCCN)C(N)=O | 10 (≈ 7.48 µM) | 100 | > 500 | 20 (≈ 15 µM) | 10 (≈ 7.48 µM) | 20 (≈ 15 µM) | 10 (≈ 7.48 µM) | 4 (≈ 2.99 µM) | 4 (≈ 2.99 µM) | 8 (≈ 5.98 µM) | 
3 | CCCCCCCCCCCCCCCC(=O)NCCN(C(=O)CCc1ccccc1)[C@@H](CCCCN)C(=O)NCCN(C(=O)CCc1ccccc1)[C@@H](CCCCN)C(N)=O | > 50 | > 500 | > 500 | > 50 | 15 (≈ 17.4 µM) | 3 (≈ 3.48 µM) | 2 (≈ 2.32 µM) | > 50 | 4 (≈ 4.64 µM) | 8 (≈ 9.28 µM) | 
4 | H-GIGKFLKKAKKFGKAFVKILKK-NH2 [PEXIGANAN] | 8 | 181 | 495 | 8 | 8 | 32 | 124 | 8 | 4 | 16 | 
5 | CCCCCCCCCCCCCCCC(=O)NCCN(C(=O)CCCN)[C@@H](Cc1ccccc1)C(=O)NCCN(C(=O)CCCN)[C@@H](Cc1ccccc1)C(=O)NCCN(C(=O)CCCN)[C@@H](Cc1ccccc1)C(N)=O | 20 (≈ 18.5 µM) | 50 | 300 | > 50 | 8 (≈ 7.4 µM) | 4 (≈ 3.7 µM) | 3 (≈ 2.77 µM) | 8 (≈ 7.4 µM) | 2 (≈ 1.85 µM) | 4 (≈ 3.7 µM) | 
6 | CCCCCCCCCCCCCCCC(=O)NCCN(C(C)=O)[C@@H](C)C(=O)NCCN(C(C)=O)[C@@H](C)C(=O)NCCN(C(=O)CCCN)[C@@H](Cc1ccccc1)C(=O)NCCN(C(=O)CCCN)[C@@H](Cc1ccccc1)C(=O)NCCN(C(=O)CCCN)[C@@H](Cc1ccccc1)C(N)=O | 8 (≈ 5.74 µM) | 40 | 400 | 8 (≈ 5.74 µM) | 4 (≈ 2.87 µM) | 4 (≈ 2.87 µM) | 20 (≈ 14.3 µM) | 30 (≈ 21.5 µM) | 2 (≈ 1.43 µM) | 4 (≈ 2.87 µM) | 
7 | CCCCCCCCCCCCCCCC(=O)NCCN(C(=O)CCCN)[C@@H](Cc1ccccc1)C(=O)NCCN(C(=O)CCCN)[C@@H](Cc1ccccc1)C(=O)NCCN(C(=O)CCCN)[C@@H](Cc1ccccc1)C(=O)NCCN(C(=O)CCCN)[C@@H](Cc1ccccc1)C(=O)NCCN(C(=O)CCCN)[C@@H](Cc1ccccc1)C(N)=O | 12 (≈ 7.35 µM) | 20 | 250 | 8 (≈ 4.9 µM) | 10 (≈ 6.13 µM) | 4 (≈ 2.45 µM) | 4 (≈ 2.45 µM) | 4 (≈ 2.45 µM) | 4 (≈ 2.45 µM) | 8 (≈ 4.9 µM) | Active
8 | CCCCCCCCCCCCCCCC(=O)NCCN(C(=O)CCC(C)C)[C@@H](CCCCN)C(=O)NCCN(C(=O)CCC(C)C)[C@@H](CCCCN)C(N)=O | > 50 | > 500 | > 500 | > 50 | 10 (≈ 12.6 µM) | 1 (≈ 1.26 µM) | 2 (≈ 2.52 µM) | > 50 | 2 (≈ 2.52 µM) | 5 (≈ 6.3 µM) | 
